Measured values from different studies.
Each line is one published result; the experiments were not run side by side.
Target: Serine/threonine-protein kinase MRCK alpha (CDC42BPA, Homo sapiens, UniProt Q5VT25)

CC1CCCN1c1nccc(-c2cnn3ncccc23)n1 (stereo not shown)  remaining binding (binding; 1 µM): 100%
O=C(c1ccc(Nc2ncc(Cl)c(-c3ccc(Cl)s3)n2)cc1)N1CCC(N2CCCC2)CC1  remaining binding (binding; competition with immobilised ligand; 1 µM): 53%
COc1cnc(Nc2cccc(S(N)(=O)=O)c2)nc1N1CCN(c2ccccc2)CC1  remaining binding (binding; competition with immobilised ligand; 1 µM): 97%
C[C@@H](c1ccc(-n2cnc3c(N)ncnc32)cc1)N1CCc2nn(C)c(Cc3ccccc3)c2C1=O  remaining binding (binding; competition with immobilised ligand; 0.1 µM): 91%
CNC(=O)[C@@H]1CC[C@@H](n2c(-c3ccc4cnccc4c3)nc3ccc(C(=O)NCc4cccc(C(N)=O)c4)cc32)C1  remaining binding (binding; competition with immobilised ligand; 1 µM): 100%
Cc1cnn2ncc(-c3ccnc(N(C)C)n3)c2c1  remaining binding (binding; 1 µM): 87%
Nc1ncc2c(n1)-c1c([nH]c3ccc(C#CC4CC4)cc13)CCCC2  remaining binding (binding; competition with immobilised ligand; 1 µM): 88%
O=C(NCC1CCOCC1)c1n[nH]cc1NC(=O)c1c(F)cccc1F  remaining binding (binding; competition with immobilised ligand; 1 µM): 100%
O=C(NCc1ncc(C(F)(F)F)cc1Cl)c1ccc2c(c1)C1(CCS(=O)(=O)CC1)[C@@H](C1CC1)N2S(=O)(=O)c1ccc(F)cc1  remaining binding (cell-free assay; competition with immobilised ligand; 1 µM): 100%
O=C(c1ccc(Nc2ncc(Cl)c(-c3cc4ccccc4s3)n2)cc1)N1CCC(N2CCCC2)CC1  remaining binding (binding; competition with immobilised ligand; 1 µM): 14%
Cc1cc(-n2nc(Cc3cc(F)cc(C(F)(F)F)c3)nc2C)ccc1C(N)=O  remaining binding (cell-free assay; competition with immobilised ligand; 1 µM): 100%
O=C(NCCCN1CCOCC1)c1ccc(Nc2ncc(Cl)c(-c3ccc(Cl)s3)n2)cc1  remaining binding (binding; competition with immobilised ligand; 1 µM): 100%
CN(c1nccc(-c2cnn3ncccc23)n1)C1CC1  remaining binding (binding; 1 µM): 100%
CCC(=N\O)/C(C)=C/c1ccc(F)cc1  remaining binding (cell-free assay; competition with immobilised ligand; 1 µM): 100%
CN(C)c1nccc(-c2cnc3ncccn23)n1  remaining binding (binding; 1 µM): 83%
O=C(Nc1cccnn1)N1CCC(=Cc2cccc(Oc3ccc(C(F)(F)F)cn3)c2)CC1  remaining binding (cell-free assay; competition with immobilised ligand; 1 µM): 95%
c1cnn2ncc(-c3ccnc(N4CCC45COC5)n3)c2c1  remaining binding (binding; 1 µM): 100%
CS(=O)(=O)N1CCCC(NC(=O)[C@H](CCC2CCCCC2)NC(=O)c2ccc(CNc3ncnc4c3nnn4-c3ccccc3)cc2)C1 (stereo partly shown)  remaining binding (cell-free assay; competition with immobilised ligand; 0.1 µM): 100%
N[C@H]1CCN(c2nccc(-c3cnn4ncccc34)n2)C1  remaining binding (binding; 1 µM): 84%
O=C1CCc2cc(Nc3cc(OC4CCOCC4)c([N+](=O)[O-])cc3Cl)ccc2N1  remaining binding (cell-free assay; competition with immobilised ligand; 1 µM): 91%
COc1ccnn2ncc(-c3ccnc(N(C)C)n3)c12  remaining binding (binding; 1 µM): 100%
CCN1CCN(Cc2ccc(C(=O)Nc3ccc(C)c(Oc4ccc5c(c4)CC(=O)N5)c3)cc2C(F)(F)F)CC1  remaining binding (binding; competition with immobilised ligand; 1 µM): 100%
